Active and inactive are the calls of the source. The rule behind the calls is not given here. Where only a bound is given, the exact number is not on record here.

One assay has as its system HeLa. Briefly: Antiproliferative activity against human HeLa cells assessed as reduction in cell viability after 48 hrs by MTT assay. It is filed as functional, cell-based. A digest of the protocol:
(§1)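 Cells grown at 37 °C, 5% CO2; HeLa, HepG2, H8, HL7702 in RPMI 1640 + 10% fetal calf serum, others in high-glucose DMEM + 10% fetal calf serum. Log-phase cells seeded at 4000-12000/well by doubling time. Attached cells were given 10-fold dilutions, 100 µM to 10 nM (DMSO 0.1% v/v), for 48 h. MTT (2 mg/mL) 4 h, formazan in DMSO, A492. IC50 from triplicate means.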

Assay [1] deals with MCF7. Put plainly: Induction of apoptosis in human MCF7 cells at 500 nM after 48 hrs by Annexin V-FITC/propidium iodide staining-based flow cytometric analysis relative to control (reference value: 11.6%). It is filed as functional. A digest of the protocol: (§2)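 MCF7 cells were seeded in 6-well plates and exposed after adhering to graded concentrations for 48 h, in cycles of 6 h on and 6 h off. They were then stained with annexin V (1 µg/mL) and PI (0.5 µg/mL) in Ca2+-enriched binding buffer for 15 min in the dark at room temperature. Flow cytometry recorded 10,000 events, FL1 versus FL2. Apoptosis was taken as early plus late stage, with at least 3 repeats.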

Assay [2] deals with T1, Tubulin (Homo sapiens) (UniProt P68371+Q9H4B7+P0DPH7+P68366+Q13509+Q71U36+P04350+Q3ZCM7+P07437+P68363+Q9BQE3+Q6PEY2+Q13885+Q9BVA1+Q9BUF5). Briefly: Inhibition of tubulin polymerization in human HeLa cells assessed as contracted and rounded cells with disordered abnormal spindles and chromosomal misalignment at 500 nM after 24 hrs by immunofluorescence based confocal microscopy. The class given is cell-based. In short, it runs like this:
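HeLa cells on glass coverslips were treated for 24 h at 25, 250 or 500 nM. They were fixed in 4% paraformaldehyde for 1 h and permeabilised with 0.2% Triton X-100 for 20 min. Cells were imaged by fluorescence and confocal microscopy.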

Assay [3] relates to MCF7. Put plainly: Cell cycle arrest in human MCF7 cells assessed as accumulation of cells at G2/M phase at 100 nM after 24 hrs by propidium iodide double staining based flow cytometric analysis. It is filed as functional. In short, it runs like this:
(§3)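 Log-phase cells seeded in 6-well plates and, once adhered, treated at 10-1000 nM; incubated in cycles of 6 h on/6 h off up to 48 h. Washed in cold PBS, fixed in 70% ethanol at -20 °C for at least 2 days. Stained with PI (50 µg/mL) 30 min on ice in the dark. 10,000 events on FL2-A vs FL2-W; G1/S/G2/M from DNA modelling. At least three repeats.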

Assay [4] relates to MCF7. Put plainly: Induction of apoptosis in human MCF7 cells at 50 nM after 48 hrs by Annexin V-FITC/propidium iodide staining-based flow cytometric analysis relative to control (reference value: 11.6%). The class given is functional. A digest of the protocol:
as §2

The test system of assay [5] is MCF7. Briefly: Induction of apoptosis in human MCF7 cells at 250 nM after 48 hrs by Annexin V-FITC/propidium iodide staining-based flow cytometric analysis relative to control (reference value: 11.6%). It is filed as functional. In short, it runs like this: as §2
The target in assay [6] is T2, Tubulin (Sus scrofa) (UniProt P02554+P02550). Put plainly: Inhibition of porcine tubulin assembly assessed as tubulin growth inhibition incubated for 30 min by fluorometric analysis. It is filed as protein assay. A digest of the protocol:
(§4)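 This was a centrifugation assay of tubulin assembly. Tubulin was held at 4 °C with 0.9 mM GTP and 6 mM MgCl2, and aggregates were removed at 90000 g for 10 min at 4 °C. Ligands at 0.05–2 µM (1% DMSO) were incubated for 30 min at 37 °C. Supernatants and pellets were diluted 1:5, and tubulin was read fluorometrically (ex 280, em 323) against standards. The 50% inhibitory concentration came from inhibition curves, as the mean of three experiments.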

For a further assay, the system named is A549. Put plainly: Antiproliferative activity against human A549 cells assessed as reduction in cell viability after 48 hrs by MTT assay. It is filed as functional, cell-based. To be noted: A549, 48 h. A digest of the protocol: as §1
Assay [7] deals with MCF7. Briefly: Antitumor activity against human MCF7 cells xenografted in BALB/c nude mouse assessed as inhibition of tumor growth at 40 mg/kg administered for a week. It is filed as functional. A digest of the protocol:
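Male BALB/c nude mice, 4 weeks old, 15-20 g. Log-phase MCF-7 cells in DMEM, 0.1 mL of 1×10^6 cells/mL, injected subcutaneously into the hind leg. Calipers twice weekly; at about 90 mm3, groups of 5. Vehicle was isotonic saline plus 0.005% DMSO. Injected at 40 mg/kg for a week; tumour volume recorded daily.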

The nature of assay [8]: Antiproliferative activity against human H8 cells assessed as reduction in cell viability after 48 hrs by MTT assay. The class given is functional, cell-based. In short, it runs like this: as §1
For a further assay, the target named is Tubulin. Put plainly: Binding affinity to tubulin (unknown origin) assessed as dissociation constant by SPR analysis. It is filed as protein-complex assay, Homo sapiens. A digest of the protocol: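 Tubulin immobilised to about 800 mDeg. Injected at 60 µL/min for 300 s; PBS with 0.5% DMSO as running buffer. Measured at 25 °C, with dilution-corrected peak areas.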

For assay [9], the system named is MCF7. Briefly: Induction of apoptosis in human MCF7 cells at 100 nM after 48 hrs by Annexin V-FITC/propidium iodide staining-based flow cytometric analysis relative to control (reference value: 11.6%). The class given is functional. In short, it runs like this: as §2
Assay [10] relates to MCF7. Briefly: Antiproliferative activity against human MCF7 cells assessed as reduction in cell viability after 48 hrs by MTT assay. It is filed as functional, cell-based. The settings on record: MCF7, 48 h. A digest of the protocol: as §1
Assay [11] relates to MCF7. Briefly: Cell cycle arrest in human MCF7 cells assessed as accumulation of cells at G2/M phase at 250 to 500 nM after 24 hrs by propidium iodide double staining based flow cytometric analysis. It is filed as functional. A digest of the protocol:
as §3

The target of assay [12] is T2, Tubulin (Sus scrofa). Put plainly: Inhibition of porcine tubulin assembly assessed as tubulin growth inhibition at 2 uM incubated for 30 min by fluorometric analysis. It is filed as protein assay. In short, it runs like this: as §4
A short description of assay [13]: Binding affinity to alpha/beta tubulin complex (unknown origin). Details: species or system Homo sapiens. A digest of the protocol: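 SPR assay: tubulin immobilized up to 800 mDeg (response units). Ligands were diluted two-fold from 80 µM to 2.5 µM in PBS with 0.5% (v/v) DMSO and injected at 60 µL/min for 300 s. Running buffer was PBS with 0.5% DMSO, at 25°C.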

Another assay concerns MRC5. Put plainly: Antiproliferative activity against human MRC5 cells assessed as reduction in cell viability after 48 hrs by MTT assay. The class given is functional, cell-based. The settings on record: MRC5, 48 h. In short, it runs like this: as §1
The next assay concerns HMEC. Briefly: Antiproliferative activity against human HMEC cells assessed as reduction in cell viability after 48 hrs by MTT assay. It is filed as functional, cell-based. A digest of the protocol: as §1
Assay [14] deals with T1, Tubulin (Homo sapiens). Put plainly: Ratio of Kd for colchicine to Kd for test compound for tubulin (unknown origin) by surface plasmon resonance analysis. It is filed as protein-complex assay. A digest of the protocol:
(§5)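 SPR binding to immobilised tubulin (up to 800 mDeg) was measured at 25 °C. Compounds were diluted two-fold from 80 to 2.5 µM in PBS with 0.5% DMSO. They were injected at 60 µL/min for 300 s, with PBS containing 0.5% DMSO as running buffer. Kd values came from the titration data.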

In the next assay the test system is HepG2. Briefly: Antiproliferative activity against human HepG2 cells assessed as reduction in cell viability after 48 hrs by MTT assay. It is filed as functional, cell-based. To be noted: HepG2, 48 h. A digest of the protocol: as §1
A further assay has as its system L02. Briefly: Antiproliferative activity against human HL7702 cells assessed as reduction in cell viability after 48 hrs by MTT assay. The class given is functional, cell-based. The settings on record: L02, 48 h. In short, it runs like this: as §1
The test system of assay [15] is MCF7. Briefly: Induction of apoptosis in human MCF7 cells at 10 nM after 48 hrs by Annexin V-FITC/propidium iodide staining-based flow cytometric analysis relative to control (reference value: 11.6%). The class given is functional. A digest of the protocol:
as §2

Assay [16] has as its target T1, Tubulin (Homo sapiens). Put plainly: Ratio of Kd for PTOX to Kd for test compound for tubulin (unknown origin) by surface plasmon resonance analysis. It is filed as protein-complex assay. In short, it runs like this:
as §5

The subject of assay [17] is MCF7. Put plainly: Cell cycle arrest in human MCF7 cells assessed as accumulation of cells at G2/M phase at >=250 nM after 24 hrs by propidium iodide double staining based flow cytometric analysis (reference value: 80%). It is filed as functional. A digest of the protocol: as §3
The target in assay [18] is T1, Tubulin (Homo sapiens). Put plainly: Inhibition of tubulin polymerization in human HeLa cells assessed as cellular microtubule disorganization and H3 phosphorylation at 500 nM after 24 hrs by immunofluorescence based confocal microscopy. The class given is cell-based. A digest of the protocol:
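HeLa cells on glass coverslips were treated for 24 h at 25, 250 or 500 nM. They were fixed in 4% paraformaldehyde for 1 h and permeabilised with 0.2% Triton X-100 for 20 min. Anti-α-tubulin (1:50 in 2% BSA) was applied for 1 h at RT, then Alexa Fluor 488 anti-rabbit IgG (1:500) for 1 h, then DAPI for 20 min. Cells were imaged by fluorescence and confocal microscopy.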

T2 sequence (P02550 whole entry, looked up): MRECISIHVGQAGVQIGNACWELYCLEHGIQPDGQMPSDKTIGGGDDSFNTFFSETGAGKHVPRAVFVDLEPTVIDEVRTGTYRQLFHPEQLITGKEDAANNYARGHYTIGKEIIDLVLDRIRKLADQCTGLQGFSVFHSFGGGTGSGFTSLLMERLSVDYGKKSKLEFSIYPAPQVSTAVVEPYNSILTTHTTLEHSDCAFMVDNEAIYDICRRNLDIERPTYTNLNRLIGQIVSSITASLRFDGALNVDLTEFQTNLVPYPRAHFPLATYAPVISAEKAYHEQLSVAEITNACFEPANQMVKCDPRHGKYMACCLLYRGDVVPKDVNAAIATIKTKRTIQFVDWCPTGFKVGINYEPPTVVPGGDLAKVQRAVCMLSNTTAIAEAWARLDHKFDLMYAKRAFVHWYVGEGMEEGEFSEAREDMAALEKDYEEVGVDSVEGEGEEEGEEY
T2 sequence (P02554 whole entry, looked up): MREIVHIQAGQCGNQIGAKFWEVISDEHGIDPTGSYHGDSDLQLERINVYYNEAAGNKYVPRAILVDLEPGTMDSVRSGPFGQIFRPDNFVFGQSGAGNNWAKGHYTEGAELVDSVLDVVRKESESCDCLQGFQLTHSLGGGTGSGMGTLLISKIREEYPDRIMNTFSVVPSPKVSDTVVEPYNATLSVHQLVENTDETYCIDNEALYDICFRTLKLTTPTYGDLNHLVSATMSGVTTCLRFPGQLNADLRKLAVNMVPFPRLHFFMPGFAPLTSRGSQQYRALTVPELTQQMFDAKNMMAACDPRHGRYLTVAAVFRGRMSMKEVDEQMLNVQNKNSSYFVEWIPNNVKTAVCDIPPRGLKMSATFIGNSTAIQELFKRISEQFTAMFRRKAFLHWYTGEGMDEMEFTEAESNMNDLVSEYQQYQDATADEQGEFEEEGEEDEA

Regarding `COc1cc([C@@H]2c3cc4c(cc3[C@@H](Nc3ccc5cc[nH]c5c3)[C@H]3COC(=O)[C@H]23)OCO4)cc(OC)c1OC`, the IC50 in the assay on HeLa worked out at 80 nM; in the assay on A549, 80 nM; in [8] it was 84500 nM; in the assay with MCF7 [10] it was 70 nM; in the assay on MRC5 it was 69100 nM; in the assay with HMEC, 61600 nM. Moreover, the results for the IC50 with HepG2 and in the assay on L02 were 100 nM and 94600 nM, respectively. Moreover, the Activity is on record as 94.9% in the assay on MCF7 [1]; 50% in the assay with MCF7 [3]; 20.1% in the assay on MCF7 [4]; 92.4 - 93% with MCF7 [5]; 93.5% in the assay with MCF7 [9]; 90% in the assay with MCF7 [11]. In addition, the Activity with MCF7 [15] was 10.5%. In addition, the inhibition entry at Tubulin (Homo sapiens) [2] was “Active”. For the same molecule, on Tubulin (Sus scrofa) [6], the 50% growth inhibitory concentration (GI50) was less than 100 nM. In addition, in the assay on MCF7 [7], the inhibition in vivo at 40 mg/kg came to 89.6%. Further, the Kd on Tubulin was determined as 8100 nM. Moreover, the inhibition at Tubulin (Sus scrofa) [12] came out at 88%. Moreover, the Ki in assay [13] was found to be 10 nM. Besides, the Ratio on Tubulin (Homo sapiens) [14] turned out to be 2.2; at Tubulin (Homo sapiens) [16] it was 2.7.
With `COc1cc([C@@H]2c3cc4c(cc3[C@@H](Nc3ccc5[nH]ncc5c3)[C@H]3COC(=O)[C@H]23)OCO4)cc(OC)c1OC`, the 50% inhibitory concentration (IC50) in the assay on HeLa amounted to 200 nM; in the assay with A549, 200 nM; in assay [8], 98400 nM; in the assay on MCF7 [10] it was 200 nM; in the assay with MRC5, 60800 nM; with HMEC, 81800 nM. The IC50 worked out at 300 nM in the assay on HepG2 and 50600 nM in the assay with L02. Further, the Activity is given as 60% in the assay with MCF7 [5] and 45% in the assay with MCF7 [17]. Also, on Tubulin (Sus scrofa) [6], the GI50 was less than 100 nM. Moreover, at Tubulin, the dissociation constant Kd was 9100 nM. The inhibition on Tubulin (Sus scrofa) [12] was found to be 79%. In assay [13], affinity was put at a Ki of 60 nM. Also, the Ratio on Tubulin (Homo sapiens) [14] was 2.2; at Tubulin (Homo sapiens) [16] it was 2.7. Also, the inhibition entry at Tubulin (Homo sapiens) [18] was “Active”.

The values are drawn from ChEMBL document CHEMBL4346667 (Eur J Med Chem, 2019).
